Converted amounts (≈) assume the structure as drawn. “And” between values parts separate entries of the source, which are not always exact repeats. Identical values can stand only once.
Experiments:
[1] = system: B16; experiment: Antiproliferative activity against B16 mouse melanoma cells; assay type: functional, cell-based
In short: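 B16 mouse melanoma cells (EMEM, 10% FCS, 37 °C, 5% CO2) plated at 200 cells/dish, adhered 20 h, then exposed 24 h to increasing drug concentrations. Drug medium removed, PBS wash, 12 days regrowth in fresh medium.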

[2] = system: DNA topoisomerase II (Bos taurus); experiment: Inhibitory activity towards Topoisomerase 2 from calf thymus
[3] = system: P388; experiment: Antiproliferative activity against P388 Murine Leukemia cells; assay type: functional, cell-based; conditions: Mus musculus
[4] = system: DNA topoisomerase I (Bos taurus); experiment: Inhibitory activity towards Topoisomerase 1 from calf thymus.
[5] = system: Bacillus cereus; experiment: Antimicrobial activity on Bacillus cereus; assay type: functional
[6] = target: Protein kinase C alpha type (Homo sapiens, UniProt P17252); experiment: Inhibition of Protein Kinase C(PKC)
In short: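 Procedure a: PKC (0.5 μg/mL) with histone IIIs (2.4 mg/mL), 10 μM ATP plus [γ32P]ATP, 10 mM MgCl2, 0.1 mM CaCl2, phosphatidylserine and diacylglycerol (10 mg/mL each), 50 mM Tris pH 7.5, at 30 °C for 12 min. TCA precipitation, histone-bound 32P counted by scintillation; triplicate.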

[7] = Inhibition of Protein Kinase A (PKA).
In short: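 PKA (1 μg/mL) phosphorylating histone IIa (1 mg/mL) with 10 μM ATP plus [γ32P]ATP, 5 mM MgCl2, 50 mM Tris pH 7.0, at 30 °C for 12 min. Stopped with 12% TCA with BSA carrier, reprecipitated. 32P incorporated into histone counted by scintillation; triplicate.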

[8] = system: Mus musculus; experiment: In vivo efficacy study on mice with B16 Melanoma cells determined after administration of 16 mg/kg/day dosage; assay type: functional, Melanoma cell
In short: (§1)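 Male B6D2F1 mice given 0.5 × 10⁶ B16 melanoma cells subcutaneously on the dorsum on day 0 (cells maintained in MEM culture). Drug given intraperitoneally on days 1, 5 and 9. Controls received DMSO–olive oil solvent. Six mice per treated group, 12 controls. Median survival time compared with controls, reported as oncostatic index T/C × 100.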

[9] = system: Mus musculus; experiment: In vivo efficacy study on mice with B16 Melanoma cells determined after administration of 2 mg/kg/day dosage; assay type: functional, Melanoma cell; in short: as §1
[10] = system: Mus musculus; experiment: Antitumor activity against mice with P388 leukemia cell was assessed from the ratio of median survival time of treated animals (T) to controls animals, at 2 mg/Kg; assay type: functional
In short: (§2)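 Male B6D2F1 mice injected intraperitoneally with 1×10^6 P388 leukemia cells on day 0 (line kept by weekly intraperitoneal passage in male DBA/2 mice). Drug given intraperitoneally on days 1, 5 and 9. Controls received DMSO–olive oil solvent. Six mice per treated group, 12 controls. Median survival time compared with controls, reported as oncostatic index T/C × 100.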

[11] = system: Mus musculus; experiment: Antitumor activity against mice with P388 leukemia cell was assessed from the ratio of median survival time of treated animals (T) to controls animals, at 16 mg/Kg; assay type: functional; in short: as §2
[12] = system: Mus musculus; experiment: Antitumor activity against mice with B16 melanoma was assessed from the ratio of median survival time of treated animals (T) to controls animals, at 64 mg/Kg; assay type: functional; in short: as §1
[13] = system: Mus musculus; experiment: Antitumor activity against mice with B16 melanoma was assessed from the ratio of median survival time of treated animals (T) to controls animals, at 2 mg/Kg; assay type: functional; in short: as §1
[14] = system: Mus musculus; experiment: In vivo efficacy study on mice with P388 Leukemia Cells determined after administration of 64 mg/kg/day dosage; assay type: functional; in short: as §2
[15] = system: Mus musculus; experiment: In vivo efficacy study on mice with P388 Leukemia Cells determined after administration of 2 mg/kg/day dosage; assay type: functional; in short: as §2
[16] = system: Mus musculus; experiment: In vivo efficacy study on mice with P388 Leukemia Cells determined after administration of 16 mg/kg/day dosage; assay type: functional; in short: as §2
[17] = system: Mus musculus; experiment: Antitumor activity against mice with B16 melanoma was assessed from the ratio of median survival time of treated animals (T) to controls animals, at 16 mg/Kg; assay type: functional; in short: as §1
[18] = system: Mus musculus; experiment: Antitumor activity against mice with P388 leukemia cell was assessed from the ratio of median survival time of treated animals (T) to controls animals, at 64 mg/Kg; assay type: functional; in short: as §2
[19] = system: Mus musculus; experiment: In vivo efficacy study on mice with B16 Melanoma Cells determined after administration of 64 mg/kg/day dosage; assay type: functional; in short: as §1

Compound	IC50 [1]	MIC [2]	IC50 [3]	MIC [4]	MIC [5]	IC50 [6]	IC50 [7]	further results
CO[C@H]1[C@H](O)[C@@H](O)[C@H](n2c3ccccc3c3c4c(c5c6ccccc6[nH]c5c32)C(=O)NC4=O)O[C@@H]1CO	17.5 µM	> 10 µg/mL	3.5 µM	1 µg/mL (≈ 1.99 µM)	> 50 µg/mL	> 100 µM	> 100 µM	
COC1C(CO)OC(n2c3c(Cl)cccc3c3c4c(c5c6cccc(Cl)c6[nH]c5c32)C(=O)N(N)C4=O)C(O)C1O (configuration not stated)	0.3 µM	> 10 µg/mL	0.1 µM	0.1 µg/mL (≈ 0.171 µM)	0.8 µg/mL (≈ 1.37 µM)	> 100 µM		
COC1C(CO)OC(n2c3c(Cl)cccc3c3c4c(c5c6cccc(Cl)c6[nH]c5c32)CNC4=O)C(O)C1O (configuration not stated)	> 125 µM	> 10 µg/mL	3 µM	1 µg/mL (≈ 1.8 µM)	3.1 µg/mL (≈ 5.57 µM)	28.8 µM	> 100 µM	
CO[C@H]1[C@H](O)[C@@H](O)[C@H](n2c3c(Cl)cccc3c3c4c(c5c6cccc(Cl)c6[nH]c5c32)C(=O)NC4=O)O[C@@H]1CO [REBECCAMYCIN]	0.48 µM		0.3 µM		6.25 µg/mL (≈ 11 µM)		> 100 µM	Mean survival in days [8]: 27.5 and 26; Mean survival in days [9]: 30.5; T/C x100 [10]: 136; T/C x100 [11]: 150; T/C x100 [12]: 106; T/C x100 [13]: 124; Mean survival in days [14]: 18; Mean survival in days [15]: 15; Mean survival in days [16]: 16.5; T/C x100 [17]: 112; T/C x100 [18]: 164
O=CNN1C(=O)c2c(c3c4ccccc4[nH]c3c3[nH]c4ccccc4c23)C1=O	> 100 µM	> 10 µg/mL	3.5 µM	1 µg/mL (≈ 2.71 µM)	50 µg/mL (≈ 136 µM)	> 100 µM		
O=C1NC(=O)c2c1c1c3cccc(Cl)c3[nH]c1c1[nH]c3c(Cl)cccc3c21	24 µM		> 10 µM		> 50 µg/mL	> 100 µM	> 100 µM	
COC1C(CO)OC(n2c3ccccc3c3c4c(c5c6ccccc6[nH]c5c32)C(=O)N(N)C4=O)C(O)C1O (configuration not stated)	4.1 µM	> 10 µg/mL	0.3 µM	0.1 µg/mL (≈ 0.194 µM)	50 µg/mL (≈ 96.8 µM)	> 100 µM		
NN1C(=O)c2c(c3c4cccc(Cl)c4[nH]c3c3[nH]c4c(Cl)cccc4c23)C1=O	17 µM	> 10 µg/mL	> 10 µM	> 10 µg/mL		> 100 µM		
COC1C(CO)OC(n2c3c(Cl)cccc3c3c4c(c5c6cccc(Cl)c6[nH]c5c32)C(=O)N(O)C4=O)C(O)C1O (configuration not stated)	0.7 µM	> 10 µg/mL	0.5 µM	0.3 µg/mL (≈ 0.512 µM)	3.1 µg/mL (≈ 5.29 µM)	68 µM		
COC1C(CO)OC(n2c3ccccc3c3c4c(c5c6ccccc6[nH]c5c32)CNC4=O)C(O)C1O (configuration not stated)		> 10 µg/mL	3 µM	0.01 µg/mL (≈ 0.0205 µM)	12.5 µg/mL (≈ 25.6 µM)	3.7 µM		
NN1C(=O)c2c(c3c4ccccc4[nH]c3c3[nH]c4ccccc4c23)C1=O	> 250 µM		> 10 µM		> 50 µg/mL	43.5 µM	44.6 µM	
O=C1c2c(c3c4ccccc4[nH]c3c3[nH]c4ccccc4c23)C(=O)N1CCO	> 150 µM	> 10 µg/mL	7 µM	> 10 µg/mL	> 50 µg/mL	> 100 µM		
O=C1NC(O)c2c1c1c3cccc(Cl)c3[nH]c1c1[nH]c3c(Cl)cccc3c21 (configuration not stated)	8.4 µM	> 10 µg/mL	9 µM	> 10 µg/mL	> 50 µg/mL	> 100 µM	> 100 µM	
O=C1NCc2c1c1c3cccc(Cl)c3[nH]c1c1[nH]c3c(Cl)cccc3c21		> 10 µg/mL	3.5 µM	> 10 µg/mL	6.25 µg/mL (≈ 16.4 µM)	> 100 µM	> 100 µM	
COC1C(CO)OC(n2c3c(Cl)cccc3c3c4c(c5c6cccc(Cl)c6[nH]c5c32)C(=O)N(NC=O)C4=O)C(O)C1O (configuration not stated)		> 10 µg/mL	0.3 µM	1 µg/mL (≈ 1.63 µM)	3.1 µg/mL (≈ 5.05 µM)	> 100 µM		
O=C1c2c(c3c4ccccc4[nH]c3c3[nH]c4ccccc4c23)C(=O)N1O	4.6 µM	> 10 µg/mL	> 10 µM	> 10 µg/mL	> 50 µg/mL	79.2 µM	41.5 µM	Mean survival in days [8]: 31.5; Mean survival in days [9]: 27.5; T/C x100 [10]: 104; T/C x100 [11]: 100; T/C x100 [12]: 112; T/C x100 [13]: 112; Mean survival in days [19]: 27.5; Mean survival in days [14]: 11; Mean survival in days [15]: 11.5; Mean survival in days [16]: 11; T/C x100 [17]: 128; T/C x100 [18]: 100
O=C1NC(=O)c2c1c1c3ccccc3[nH]c1c1[nH]c3ccccc3c21 [STAUROSPORINE AGLYCON]	> 100 µM		4 µM		> 50 µg/mL		60 µM	
COC1C(CO)OC(n2c3ccccc3c3c4c(c5c6ccccc6[nH]c5c32)C(=O)N(NC=O)C4=O)C(O)C1O (configuration not stated)		> 10 µg/mL	0.3 µM	0.1 µg/mL (≈ 0.184 µM)	25 µg/mL (≈ 45.9 µM)	> 100 µM		
O=CNN1C(=O)c2c(c3c4cccc(Cl)c4[nH]c3c3[nH]c4c(Cl)cccc4c23)C1=O			> 10 µM		> 50 µg/mL	> 100 µM		
COC1C(CO)OC(n2c3ccccc3c3c4c(c5c6ccccc6[nH]c5c32)C(=O)N(O)C4=O)C(O)C1O (configuration not stated)	5.8 µM	> 10 µg/mL	3 µM	0.1 µg/mL (≈ 0.193 µM)	25 µg/mL (≈ 48.3 µM)	40 µM		
O=C1NC(O)c2c1c1c3ccccc3[nH]c1c1[nH]c3ccccc3c21 (configuration not stated)			0.3 µM		6.25 µg/mL (≈ 19.1 µM)		34 µM	

— ChEMBL document CHEMBL1129573, “Structure-activity relationships in a series of substituted indolocarbazoles: topoisomerase I and protein kinase C inhibition and antitumoral and antimicrobial properties” (J Med Chem, 1996)
